# Assay outcomes from PubChem BioAssay.
# APOBEC3G inh: APOBEC3G DNA deaminase inhibitors, primary screen, biochemical, fluorescence, single-stranded DNA substrate, uHTS | recombinant A3G, ssDNA deamination FAM/TAMRA fluorescence | actives 0.28% (n = 330,000) | AID 493012, 2011 | inhibition, % at 20 µM | DNA dC->dU-editing enzyme APOBEC-3G (Homo sapiens), Q9HC16;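 active means inhibition of at least 40% at 20 µM, with no more than 30% in the related APOBEC3A deaminase screen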;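 further: plate controls were DMSO wells with A3G for no effect and wells lacking A3G enzyme for full effect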
# A3A deaminase: APOBEC3A ssDNA deaminase inhibitors, primary screen, selectivity assay for APOBEC3G inhibitor project, biochemical, FAM/TAMRA oligo cleavage fluorescence | inhibition, % at 20 µM | actives 0.41% (n = 330,000) | DNA dC->dU-editing enzyme APOBEC-3A (Homo sapiens), P31941 | recombinant A3A, FAM/TAMRA ssDNA deamination fluorescence;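 active means at least 40% inhibition at 20 µM here, with at most 30% in a related deaminase screen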;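 further: plate controls were A3A with DMSO for no effect and wells lacking A3A enzyme for full effect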
# GASC-1 inh: inhibitors of GASC-1 histone demethylase, primary screen, biochemical, fluorescence, DELFIA europium. inhibition, % at 2.35 µM. actives 0.069% (n = 330,000). GST-JMJD2C(1-420) H3K9me3 demethylation. Lysine-specific demethylase 4C (Homo sapiens), Q9H3R0;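 active means more than half of a compound's replicate wells show inhibition beyond 50%, single wells judged on their own value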;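 further: signal counts dimethyl H3K9 product captured on neutravidin plate; 0% = median of DMSO wells and 100% = 0.3 times that DMSO median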
# UCH37 DUB inh: inhibitors of human UCH37 deubiquitinase, primary screen, biochemical, Ub-AMC cleavage, fluorescence | Ubiquitin carboxyl-terminal hydrolase isozyme L5 (Homo sapiens), Q9Y5K5 | actives 0.33% (n = 330,000) | inhibition, % (no concentration beside the values) | purified proteasome/UCH37;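 active means mean inhibition over replicate wells above about 20%, limit read from the data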;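 further: 0% = compound-free wells with enzyme and 100% = wells lacking proteasome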
# Target sequence (Q9Y5K5 whole entry, looked up): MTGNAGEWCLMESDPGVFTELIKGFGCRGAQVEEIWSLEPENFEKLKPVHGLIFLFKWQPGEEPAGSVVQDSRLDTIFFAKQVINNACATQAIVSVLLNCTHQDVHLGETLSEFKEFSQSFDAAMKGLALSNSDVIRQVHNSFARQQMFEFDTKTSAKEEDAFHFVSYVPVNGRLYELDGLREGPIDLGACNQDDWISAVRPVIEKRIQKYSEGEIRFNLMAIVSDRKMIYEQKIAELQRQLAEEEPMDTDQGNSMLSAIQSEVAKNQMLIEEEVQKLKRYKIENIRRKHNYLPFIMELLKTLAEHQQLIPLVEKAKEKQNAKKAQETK
#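 Material: Human UCH37 enzyme supplied as purified proteasome complex | Schedule: 30 min preincubation with enzyme, 25 min cleavage at room temperature | Detection: AMC fluorescence 355/460 nm | Measure: % inhibition of Ub-AMC cleavage fluorescence | Controls: Wells without proteasome as full block, compound-free enzyme plus substrate as uninhibited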
# APOBEC3A confirm: APOBEC3A deaminase inhibitors, retest, confirmation, selectivity assay for APOBEC3G inhibitor project, biochemical, single concentration, fluorescence readout | shares compounds with A3A deaminase | recombinant A3A, ssDNA deaminase UDG fluorescence assay | inhibition, % at 20 µM | actives 63% (n = 1,400) | AID 493151, 2011;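 active means inhibition reaching a set limit, 80% of the first screen's cutoff, at 20 µM in any replicate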;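 further: plate controls were DMSO wells with A3A for no effect and wells lacking A3A enzyme for full effect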
# UDG A3A counter: E. coli UDG inhibitors, confirmation, counter-screen for APOBEC3A inhibitor project, biochemical, single concentration, fluorescence, FAM/TAMRA oligo; UDG counterscreen, FAM/TAMRA uracil oligo fluorescence; shares compounds with A3A deaminase; inhibition, % at 20 µM; 1,000 tested, under 10 active; AID 504714, 2011; call rule not given here
# APOBEC3G confirm: APOBEC3G deaminase inhibitor retest, confirmation, biochemical, fluorescence, single-stranded DNA substrate, single concentration | shares compounds with APOBEC3G inh | recombinant A3G ssDNA deaminase, UDG/FAM-TAMRA fluorescence | actives 72% (n = 890) | inhibition, % at 20 µM;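 active means inhibition reaching a set limit in any replicate at 20 µM, the limit being 80% of the first screen's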
# UDG ctr A3G: E. coli UDG inhibitors, confirmation, counter-screen for APOBEC3G inhibitor project, biochemical, single concentration, fluorescence, FAM/TAMRA oligo. shares compounds with APOBEC3G inh. UDG counterscreen. inhibition, % at 20 µM. 710 tested, under 10 active;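 active means compounds giving 40% or more inhibition at 20 µM in any one of the three replicates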;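 further: plate controls were DMSO wells with UDG and oligo for no effect and DMSO wells lacking both for full effect; inhibitors lower the FAM signal released by uracil excision and alkaline cleavage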
# Target sequence (P12295 whole entry, looked up): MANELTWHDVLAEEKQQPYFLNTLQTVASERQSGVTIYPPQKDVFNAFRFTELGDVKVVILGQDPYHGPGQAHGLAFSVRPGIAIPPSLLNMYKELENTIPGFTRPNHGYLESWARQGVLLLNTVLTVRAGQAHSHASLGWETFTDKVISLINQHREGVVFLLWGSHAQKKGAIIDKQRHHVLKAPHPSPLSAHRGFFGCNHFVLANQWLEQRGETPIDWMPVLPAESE
# The depositor's hits bear a star; ? = inconclusive; . = no result given; ! = a repeat was not active. This is a sample that favours compounds with a hit; in the whole collection about 0.97% have one here.
SMILES,APOBEC3G inh,A3A deaminase,GASC-1 inh,UCH37 DUB inh,APOBEC3A confirm,UDG A3A counter,others
C[C@]12CCC3C(CCC4=CC(=NOCC(=O)NC(CCC(N)=O)C(=O)O)CC[C@@]43C)C1CCC2O (stereo not given in full),.,.,.,2,.,.,
Cc1ccc(N2C(=O)NC(=O)/C(=C\c3cc(C)n(-c4cc(C(=O)O)cc(C(=O)O)c4)c3C)C2=O)cc1,17,54*,-7,9,28*,0,
C[N+]12CCC(CC1)C(=C(c1ccccc1)c1ccccc1)C2,22,75*,0,0,71*,-2,
C[N+]1(C)CCc2cc3c(cc2[C@H]1[C@@H]1OC(=O)c2c1ccc1c2OCO1)OCO3,23,46*!,-18,-1,80*,1,
CCC(=Nc1ccc2c(c1)CCC2)c1c(O)n(C)c(=O)n(C)c1=O,-1,-7,5,2,.,.,
CCOC(=O)C(O)(c1ccc(N=c2ccccn2C)cc1)C(F)(F)F (stereo not given),13,44*,-3,-1,32*,-3,
Cc1[nH]c2ccccc2c1C=NO,.,.,.,1,.,.,
CN(CCCCC(=O)C=NO)Cc1ccccc1 (tested in a mixture with another compound),.,.,.,-1,.,.,
CC[N+](C)(CC)CCCOC(=O)C(O)(c1ccccc1)C1CCCCC1 (stereo not given),17,50*,-10,3,81*,-1,
O=C(CSC1c2ccccc2-c2ccccc21)NN=Cc1ccccc1,.,.,.,3,.,.,
CCC12CN3CCN(CC(C3)C1=NNC(N)=O)C2,.,.,.,-1,.,.,
O=C(O)C1C(C(=O)O)C2(Cl)C(Cl)=C(Cl)C1(Cl)C2(Cl)Cl (stereo not given),1,43*,11,-1,15*,-2,
CC(C)CC12CN3CCN(CC(C3)C1=NO)C2,.,.,.,5,.,.,
CCOC(=O)C(=NNc1ccccc1)N1CC1,.,.,.,10,.,.,
COC(=O)C1C2c3ccccc3OC1(C)N=c1sc(=Cc3cnn(C)c3C)c(=O)n12 (stereo not given),.,.,.,2,.,.,
CCCC[N+]12CCC(CC1)C(C(O)(c1ccccc1)c1ccccc1)C2 (stereo not given),14,41*,1,.,64*,-3,
O=[N+]([O-])c1cc([As](=O)(O)O)ccc1O,6,83*,4,1,51*,-1,
CCC[N+]12CCC(CC1)C(C(O)(c1ccccc1)c1ccccc1)C2 (stereo not given),-6,-2,2,7,.,.,
CN1C(=O)/C(=C/c2ccc(N3CCCCCC3)o2)C(=O)NC1=S,-4,-2,10,18,.,.,
CC12CC[C@H]3[C@@H](CCC4(O)C[C@H](O)CCC34C=NNC(=O)c3ccccc3Cl)C1(O)CCC2C1=CC(=O)OC1 (stereo not given in full),.,.,.,-4,.,.,
C[N+]1(C)C2CCC1CC(OC(=O)c1c[nH]c3ccccc13)C2 (stereo not given),18,72*,.,3,84*,2,
COc1ccc(CN2CCNCC2)c(OC)c1OC,-3,57*!,3,0,62*,-2,
COC(=O)C1C(O)C(C)C(O)C(C)C=CC=C(C)C(=O)Nc2c(C)c(OC(C)=O)c3c(c2O)C(=O)C(C)=C2OCOC(=C23)C(C)=CC(C)(O)C(O)C(C)C1O (stereo not given),.,.,.,16,.,.,
COC(=O)C1C2c3ccccc3OC1(C)N=c1sc(=Cc3cn(C)nc3C)c(=O)n12 (stereo not given),.,.,.,2,.,.,
Cc1c(N=Cc2c(O)n(C)c(=O)[nH]c2=O)c(=O)n(-c2ccccc2)n1C,-8,-6,?,11,.,.,
SMILES,APOBEC3G inh,A3A deaminase,GASC-1 inh,UCH37 DUB inh,APOBEC3A confirm,UDG A3A counter,others
NC(=N[N+](=O)[O-])N1CCN(C(=O)c2ccccc2)CC1,.,.,.,3,.,.,
CC[C@]12C=CCN3CCC4(c5cc(Br)c(OC)cc5N(C)C4[C@@](O)(C(=O)OC)[C@@H]1OC(C)=O)C32 (stereo not given in full),16,62*,1,2,70*,-4,
O=C(O)c1cccc2nc3ccccc3nc12,72*,3,-3,8,.,.,APOBEC3G confirm=24*;UDG ctr A3G=2
CCCCC(=NO)c1c[nH]c2ccccc12,.,.,.,3,.,.,
CN(C)c1ccc(/C=C2/C(=NO)C3CCN2CC3)cc1,.,.,.,9,.,.,
C[N+](C)(C)CCc1ccc(O)cc1,25,65*,3,4,77*,3,
CCN1C[C@]2(C)CC[C@H](OC)C34C2[C@H](OC(C)=O)[C@@]2(OCO[C@@]25C[C@H](OC)[C@H]2C[C@]3(O)C5[C@H]2OC)[C@@H]14,.,.,.,1,.,.,
C=CCN1C(=O)/C(=C/c2ccc(Br)s2)C(=O)NC1=S,26,46*,13,-1,29,.,
C[N+]1(C)[C@@H]2CC[C@H]1CC(OC(=O)[C@@H](CO)c1ccccc1)C2 (stereo not given in full),20,67*,0,4,87*,.,
COc1ccc(N/N=C/c2c(O)n(-c3ccc(C)c(C)c3)c(=O)[nH]c2=O)cc1,51*,-2,-2,4,.,.,APOBEC3G confirm=17;UDG ctr A3G=2
C[C@H]1CC[C@H]2NCCN[C@H]2C1,-6,62*,7,2,3,2,
COc1ccc(Br)cc1CN1CCN(CCO)CC1,-4,-1,4,1,.,.,
CCOc1ccc(N=C2SCCCN2C)cc1,18,40*,10,2,66*,-3,
CN1C(=O)C(Cc2ccc3c(c2)OCO3)C(=O)N(C)C1=O,-1,-1,-29,.,.,.,
COc1ccc(N/N=C/c2c(O)n(-c3cccc(C)c3)c(=O)[nH]c2=O)cc1,54*,0,-15,3,.,.,APOBEC3G confirm=24*;UDG ctr A3G=-4
CNC(=O)OCc1n(C)cc[n+]1C,-4,40*,-6,1,82*,-1,
